Test results from the EternaBench riboswitch data.

Test system: MS2 coat protein
Assay: apparent Kd, MS2 coat protein; higher = weaker binding; RNA-MaP array; FMN 200 µM where present
How it was run: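 Green signal was scaled to red-channel RNA signal and control-cluster median Fmax, and the apparent Kd was taken as the median of filtered per-cluster binding-curve fits. The binding series used SNAP-549-labelled MS2 coat protein from 0.7 or 1.5 nM, doubling to 3 µM, on designs transcribed by stalled E. coli RNA polymerase on Illumina sequencing-chip clusters. Each series ran without and then with constant ligand in 100 mM Tris-HCl pH 7.5, 80 mM KCl, 4 mM MgCl2, BSA, DTT, yeast tRNA and Tween-20.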

[1] = designed as: OFF switch for flavin mononucleotide, no ligand
[2] = ligand present: flavin mononucleotide, designed as: OFF switch for flavin mononucleotide
[3] = designed as: ON switch for flavin mononucleotide, no ligand
[4] = ligand present: flavin mononucleotide, designed as: ON switch for flavin mononucleotide

| Sequence | apparent Kd [1] [nM] | apparent Kd [2] [nM] | apparent Kd [3] [nM] | apparent Kd [4] [nM] |
| --- | --- | --- | --- | --- |
| UUCGUGUAAGGAUAUACGACUCAUCCCAAUGGGACGAGCACGUAGAAGGUACAUGAGGAUCACCCAUGUGCUCC | 27.1 | 155 | – | – |
| GCGGGUAAAGCAGGAUAUCUAAUGUCACGGAAACAUGAGGAUCACCCAUGUAGAGAAGGGCUAAGUCAUACAAUUCGAAUUUGC | 9.04 | 8.24 | – | – |
| UGCUGACGAGGAUAUACAUGAGGAUCACCCAUGUUGGUCAAGCGACGAUAGUCGCAAUGUAGAAGGCGUCAGCU | 483 | 208 | – | – |
| UUUUAUAGAACAGGAUAUGUGGGCGGGUCCGACGGGAUCCACCACAUGAGGAUCACCCAUGUGACACAGAAGGGUUCCAGAAAC | – | – | 474 | 24.2 |
| UAAUAAAGUGUGAGGAUAUGCUGGUCCUUGGAUCAGCAGAAGGCACAUGAGGAUCACCCAUGUAAUAUAUAUAU | 87.7 | 223 | – | – |
| AGUGACGACGAGGAUAUUCCGGUAGCCUACUAAGAAGAAGGUGUCACAUGAGGAUCACCCAUGUUUAGUUUCGC | 141 | 68.7 | – | – |
| ACACAGGGAGGAUAUACAUGAGGAUCACCCAUGUAGAGUGGAUUGGGAUUGCUAUCAAGUAGAAGGCUUUAGUG | 56.1 | 122 | – | – |
| AUGGUUGUCGUAGGAUAUGUAGGAUAUUCCUACAUGAGGAUCACCCAUGUUCGCAUGGAAGAAGGACAGAAGGACGAUAACCAC | – | – | 1310 | 8.46 |
| AAAGUUCGAGGAUAUCUACUUAGCUACAUGAGGAUCACCCAUGUUAUCCUCCCGCUGGGAAGAGAAGGCGGUUAAA | 36.5 | 210 | – | – |
| CGGUUGCGCUCCUAUGGUUUGAACAUGAGGAUCACCCAUGUACAGGAUAUAGUAAGAACGCCUUACUAGAAGGGUACGUUCUCG | 18.9 | 22 | – | – |
| AGAGAAUAGGUAGGAUAUCUUAAUAGAAAGAAUAGAGAAGGACCACAUGAGGAUCACCCAUGUGAUGUCUUGAGACUACAUGGU | 16.4 | 19.4 | – | – |
| UAAAAGCUAGGAUAUACAUGAGGAUCACCCAUGUCACGGGUCCACUCAUCCUAUACGUGUAGAAGGAGCGACCC | – | 19.2 | – | – |
| CGCUACAGCCAGAAGGACAUGAGGAUCACCCAUGUAGGAUAUGGGAGACGAGGUCCAGUGUAGAGAAACUACGCUACUGUAGCG | – | – | 292 | 151 |
| GGACAUGUCGUUUACAUGAGGAUCACCCAUGUCGAUGGACAUGAGGAUAUCGAUACGAAUCGUAUCGAGAAGGCAUGCAUGUCC | – | – | 42.8 | 18.5 |
| CUGAUGUGAGGAUAUGUGAUCUGCCUUCUAUAUAGAUGAUUACAGAAGGCACAUGAGGAUCACCCAUGUAGAUC | 74.7 | 62.6 | – | – |
| GAUCGUUCUGUUAGGAUAUGCUUUGGGCUUCCGCAGUAGAAGGAACAUGAGGAUCACCCAUGUCCGAUGCCGUC | 25.6 | 28.1 | – | – |
| GGAUAGGACAGAGGAUAUACGUGCUAGAGAUACUAGCUACAAAUCCUUACAUGAGGAUCACCCAUGUAGAAGGCUGUCCUAUCG | 19.3 | 38.3 | – | – |
| UCAGGAGUCACAGGAUAUCCGGCAUAGCAUACAGGAGAAGGGUGAUCACAAGCACAUGAGGAUCACCCAUGUGACAUUUGUGGA | – | – | 115 | 49.5 |
| UCUAUGUAGAUUCGUCAAUACAGUUAGGAUAUGAGAUACAUGAGGAUCACCCAUGUGCAUGUGGAUUAGAAGGAACAAUUAACU | 93.4 | 69.8 | – | – |

| Sequence | apparent Kd [1] [nM] | apparent Kd [2] [nM] | apparent Kd [3] [nM] | apparent Kd [4] [nM] |
| --- | --- | --- | --- | --- |
| AGCUGGUGACAGCAUCCAUCAAAACAUGAGGAUCACCCAUGUAGAAGGCUGUACGGUUACCGUACAGAGGAUAUACAAUGAUGG | 7.61 | 9.36 | – | – |
| GUCAGCUCGUGAGGAUAUACAACACUGCUUCGGCAGUGUAUUAUGAUCACAUGAGGAUCACCCAUGUAGAAGGCACGAGCUGAU | 29.3 | 230 | – | – |
| ACAAAGUGAGGAUAUGCUAUUAUACAUUAUUGUUAUUAUUUGCAGAAGGCACAUGAGGAUCACCCAUGUAAGAA | 29.8 | 22.6 | – | – |
| AUCUCGUCAGGAUAUCCUAGUAAUUGUUUCAUAUUUACGAUGGAGAAGGGACAUGAGGAUCACCCAUGUUGGUC | 64.4 | 144 | – | – |
| AAGAAGUGAGGAUAUAGUUGCACUAGCUAAUGCUAGUGCAACUAGAAGGCACAUGAGGAUCACCCAUGUAAAAG | 29.1 | 41.9 | – | – |
| GCAGUAUCAGGAUAUACAUGAGGAUCACCCAUGUGACUCCAUAGGAAGCUAUGUGGAUGUAGAAGGGAUCACUG | 54.6 | 183 | – | – |
| GUGCUGCAGCUGUGCACGAGACAUGAGGAUCACCCAUGUGACAGAAGGGACUUGUUAAAGGUAGGUCAGGAUAUGUCUUAAAAG | – | – | 107 | 37.3 |
| GUCGUGUGAGGAUAUGAUUAUUAGGCGGGAUUGCGACUGCUUCAGAAGGCACAUGAGGAUCACCCAUGUAUGAA | 11.4 | 39 | – | – |
| UGAUAGGACAGAGGAUAUACGUGCUAGAGAUACUAGCAAAGUAUCUUGACAUGAGGAUCACCCAUGUAGAAGGCUGUCCUAUCU | 5.99 | 14.3 | – | – |
| ACAUGAGGAUCACCCAUGUUUUUUGGGUACUUUUGUUUCUGCAAGGAUAUGCAUUAUUUAUAUACGCAGAAGGUGCAUUACUUC | 573 | 708 | – | – |
| AUCAGCUCGUCAGGAUAUACGUCACUGCGUAAGCAGUGUGGUAAGAUCACAUGAGGAUCACCCAUGUAGAAGGGACGAGCUGAU | 12.9 | 288 | – | – |
| CAUGUCUGAGGAUAUCGUUAUUUGUACAUGAGGAUCACCCAUGUCCUAUUUAUUAUAUUUCGAGAAGGCAGUGUAU | 16.9 | 18.2 | – | – |
| GUCGUGCGGCUUUGCUGUACGAGUACAUGAGGAUCACCCAUGUAGGAUAUGGUUCGUUUUGCGUGCCAGAAGGGCGUGCGUUGU | 25.5 | 24.8 | – | – |
| UCCACUGCUGAGAAGGGAUAGAUAUCGUUCUAGUCAGGAUAUCAAUACAGUGCAGCAUGAGGACAUGAGGAUCACCCAUGUAUU | – | – | 14.2 | 10.9 |
| UGGAUGGUAUGAGGAUAUGCGCGCGAAACGUGCGCAGAAGGCAUGUCAAUAGACAUGAGGAUCACCCAUGUAUUAUCCAUCCAA | – | – | 140 | 12.5 |
| AUCAUGCUCAAGAAGGACAUGAGGAUCACCCAUGUAGGAUAUUGGGCGGUCACUUCUAGCUUGUGUGUAUCUGAAUACUCCAGG | – | – | 20.4 | – |
| UUUUUUAAGUAAGGAUAUCGGUCUUAGUUAGGUCGAGAAGGUACAUGAGGAUCACCCAUGUUGUUUUUUUUUUCUUUUUUUUUU | 9.51 | 14.1 | – | – |
| GGUAGAAACAUUAACAUGAGGAUCACCCAUGUCAAAAGAAAUGAGGAUAUCGUAUACAAUGUAUAUGAGAAGGCAUGGUCUACC | – | – | 7.78 | 5.77 |
| AACUGACAUGAGGAUCACCCAUGUCAGGAUAUGAUUUGACGAAAUAAAAUAAGUCAUAUCAGAAGGGACAUGGA | 25.9 | 46.9 | – | – |

| Sequence | apparent Kd [1] [nM] | apparent Kd [2] [nM] | apparent Kd [3] [nM] | apparent Kd [4] [nM] |
| --- | --- | --- | --- | --- |
| UUAAUUAUACAAGGAUAUCUAUUGUUCUUUCGACUUACAUGAGGAUCACCCAUGUUAAUAUAUAUAGAGAAGGUGUAUUUUCAG | – | – | 43.3 | 25.4 |
| UGGUUGUGUGUCAGGAUAUGGUCUGGUGUUUCGGGCUAGAAGGGACAUGAGGAUCACCCAUGUGGCUGGUGCGC | 149 | 186 | – | – |
| AACUAUGUAUUUAUAGUGUCUGACAGAAGGCAAUAGGUUGUGACCGACAUGAGGAUCACCCAUGUUGAGGAUAUGUCUAGCUAC | 40.4 | 264 | – | – |
| CGAUAGGACAGAGGAUAUACACAUGAGGAUCACCCAUGUGAUUACAACGCUUAAGCUCCAAACAUGUAGAAGGCUGUCCUAUCG | 21.7 | 27.9 | – | – |
| CCUAUACAUGAGGAUCACCCAUGUCAGGAUAUAGAAAGCUACGGAAUAGGACGUAGCACUAGAAGGGACUGGCU | 29.2 | 43.4 | – | – |
| AUAUGAUAGAUAGGAUAUACUAUGGUUGAAUAUGUAGAAGGAUCAAUAGGGAAAUGUACAUGAGGAUCACCCAUGUUAUGGAUU | – | – | 32.9 | 31.3 |
| GAGAAGUCAGGAUAUGCAUGGCGGGACUUGCGUCGUGGCGUGCAGAAGGGACAUGAGGAUCACCCAUGUAAAGA | 53 | 49 | – | – |
| AGGAGGUCAGGAUAUGCAUGGCGGGACUUGCGUCGUGGCGUGCAGAAGGGACAUGAGGAUCACCCAUGUGGAGG | 125 | 181 | – | – |
| GUAGCAUUGAGAGGAUAUCCAUACCGGAAACGGACAUGAGGAUCACCCAUGUGGCGAAAGCCAUGGGAGAAGGCUCUAUGCUAC | – | – | 10.2 | 5.44 |
| AUCAGCUCGUCAGGAUAUACGUAAUGGUAAGAUCACAUGAGGAUCACCCAUGUAGAAGGGACGAGCUGAUAAGCACGAAAGUGC | 192 | 676 | – | – |
| UUGGACGUCGUAGGAUAUGUAGGAUAUUCCUACAUGAGGAUCACCCAUGUUGACAUGGCAGAAGGACAGAAGGACGAUGUCCAU | – | – | 938 | 129 |
| AAAAAGUCAGGAUAUCCAAAAAAAAAAAAAAAAAAAAAAAAGGAGAAGGGACAUGAGGAUCACCCAUGUAAAAA | 77.9 | 85.3 | – | – |
| GAUAUGGGAGGAUAUGCAUAGAUAAAGAAACAUGUUCAACCACAUGAGGAUCACCCAUGUAGAAGGCCCAUAUC | 31.9 | 147 | – | – |
| CAUAUCGUAACAGGAUAUAUGAGUCCUACAUGAGGAUCACCCAUGUAGGUGAUCUAACGAGAUUAGUAGAAGGGUUACGAUAUG | – | – | 16.6 | 8.68 |
| GUCAGCUCGUGAGGAUAUACAUCACUGCUUCGGCAGUGUAUUAAGACAACAUGAGGAUCACCCAUGUAGAAGGCACGAGCUGAU | 16.9 | 20.4 | – | – |
| UGUCCAUAGCAGAAGGCACAUCCACAAAAUAAAACAUGAGGAUCACCCAUGUGAGGAUAUGCUAUGGACUAAGAGCGAAAGCUC | 5.44 | 21.8 | – | – |
| UUUUGGUCAGGAUAUUGUUAGUUUAGUUGUUUGUAUUAGUUCGAGAAGGGACAUGAGGAUCACCCAUGUGGUUU | 71.8 | 58.9 | – | – |
| AUACCACGAGGAUAUCGUCUAUUCCACAUGAGGAUCACCCAUGUUAUCCAUGUUUCGUUUCGAGAAGGCGUGUUUU | 59.3 | 41.5 | – | – |
